PMC9532722 (Acta Pharmaceutica Sinica. B, 2022)
Converted amounts (≈) assume the structure as drawn. “And” between values parts separate entries of the source, which are not always exact repeats. Identical values can stand only once. Like-named read-outs stand apart in the source and are kept apart here.

Columns and labels:
[1] = Effective permeability by PAMPA; assay type: physicochemical; conditions: pH 7.4
CYP3A4 [2] = target: T1, CYP3A4 (Homo sapiens, UniProt P08684); assay: Mechanism-based inactivation of CYP3A4, rivaroxaban as probe substrate; assay type: biochemical
Summary of the method: (§1)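 Two-step inactivation assay. Recombinant CYP3A4 or CYP3A5 (20 pmol/mL) pre-incubated at 37 °C with test compound (0–20 μmol/L) and NADPH system in potassium phosphate buffer. At set times, aliquots diluted 20-fold into rivaroxaban plus NADPH regenerating system and incubated 2 h. ACN quench; rivaroxaban morpholinone product measured by LC–MS/MS. kobs from log % activity versus time; kinact and KI from kobs versus concentration; n = 3, mean ± SEM.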

[3] = tested on: persistent AF canine model; assay: Proarrhythmic risk; assay type: in vivo, beagle dogs; conditions: 3 mg/kg i.v.; for peak increment of STVQT: at 3 h (dronedarone), 9 h (poyendarone), 1 h (amiodarone), n = 4
[4] = Aqueous kinetic solubility; assay type: physicochemical; conditions: universal aqueous buffer, pH 7.4
Summary of the method: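 Kinetic solubility: test compound from 10 mmol/L DMSO stock diluted into universal aqueous buffer, pH 7.4 (1% DMSO, v/v), then sonicated. Run in 3 filter-plate wells, agitated 24 h at 250 rpm at room temperature and filtered. Filtrate brought to 80:20 buffer/ACN. Solubility estimated from UV absorbance at 300 nm.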

[5] = target: human CaV1.2 α1C cardiac isoform (Homo sapiens, UniProt Q13936); assay: Whole-cell patch clamp, CaV1.2 peak current in transfected HEK293FT cells; assay type: cell-based
hiPSC-CMs = assay: BTB variability in hiPSC-CMs; assay type: cell-based, human; conditions: hiPSC-CM, 1 μmol/L
Summary of the method: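 Cardiomyocytes from hiPSC made by viral-free reprogramming of human foreskin fibroblasts. Exposed to test compound (0–10 μmol/L); MEA field potentials recorded 5 min at baseline and 5 min after dosing. Successive RR intervals plotted as Poincaré plots, giving SD1 (STVRR) and SD2 (LTVRR). One experiment in triplicate, mean ± SEM; groups compared with control by one-way ANOVA and Dunnett's test.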

CYP2J2 [6] = target: T2, CYP2J2 (Homo sapiens, UniProt P51589); assay: in vitro; assay type: in vitro ADME
T2 sequence (P51589 1-502): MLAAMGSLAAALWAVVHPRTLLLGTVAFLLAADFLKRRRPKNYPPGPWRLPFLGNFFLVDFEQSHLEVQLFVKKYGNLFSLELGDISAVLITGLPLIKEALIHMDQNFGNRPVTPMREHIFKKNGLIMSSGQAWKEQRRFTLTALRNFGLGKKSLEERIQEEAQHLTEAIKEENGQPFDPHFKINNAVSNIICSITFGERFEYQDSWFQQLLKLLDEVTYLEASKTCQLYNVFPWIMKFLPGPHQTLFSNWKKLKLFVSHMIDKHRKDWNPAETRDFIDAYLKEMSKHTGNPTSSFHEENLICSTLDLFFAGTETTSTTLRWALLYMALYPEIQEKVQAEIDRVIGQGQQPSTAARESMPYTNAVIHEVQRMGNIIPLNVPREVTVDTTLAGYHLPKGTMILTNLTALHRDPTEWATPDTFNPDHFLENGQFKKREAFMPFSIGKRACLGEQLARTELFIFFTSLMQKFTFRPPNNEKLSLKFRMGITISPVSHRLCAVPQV

CYP2J2 [7] = target: T2, CYP2J2; assay: in vitro; assay type: biochemical
[8] = tested on: persistent AF canine model; assay: Anti-atrial fibrillatory effect in persistent AF canine model; assay type: in vivo, beagle dogs
CYP2J2 [9] = target: T2, CYP2J2; assay type: biochemical; conditions: CYP2J2-mediated astemizole O-desmethylation
CYP3A5 [10] = target: T3, CYP3A5 (Homo sapiens, UniProt P20815); assay: Mechanism-based inactivation of CYP3A5, rivaroxaban as probe substrate; assay type: biochemical
Summary of the method: as §1

[11] = Metabolic stability, substrate depletion, HLM; assay type: in vitro ADME; conditions: human, human liver microsomes
Summary of the method: (§2)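 Substrate depletion. Test compound at 1 μmol/L incubated with NADPH generating system (NADP+, glucose 6-phosphate, glucose-6-phosphate dehydrogenase) and one enzyme source: human liver microsomes 0.5 mg/mL, rCYP3A4 10 pmol/mL or rCYP3A5 10 pmol/mL. Aliquots at set times quenched in ice-cold ACN with internal standard; parent measured by LC–MS/MS. Percent remaining versus time fitted to one-phase decay for CLint.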

CYP2J2 [12] = target: T2, CYP2J2; assay type: biochemical; conditions: co-incubation 2 h with NADPH
H9c2 cells = assay: Concurrent cytotoxicity and ATP depletion; assay type: cell-based, rat; conditions: 6 h
CYP3A4 [13] = target: T1, CYP3A4; assay: Metabolic stability, substrate depletion, rCYP3A4; assay type: in vitro ADME
Summary of the method: as §2

CYP3A5 [14] = target: T3, CYP3A5; assay: Metabolic stability, substrate depletion, rCYP3A5; assay type: in vitro ADME
Summary of the method: as §2

[15] = tested on: canine model of paroxysmal AF; conditions: basic pacing cycle length of 200 ms; cited from earlier work
human NaV1.5 channel = human NaV1.5 channel (Homo sapiens, UniProt Q14524); assay: Whole-cell patch clamp, NaV1.5 peak current in transfected HEK293FT cells; assay type: cell-based
Summary of the method: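 HEK293FT cells grown in DMEM with 10% FBS at 37 °C, 5% CO2. Co-transfected with human NaV1.5 and β1-subunit plasmids; replated on coated coverslips 24 h before recording. Peak INa measured by whole-cell voltage clamp with test compound at 1–10 μmol/L: 5–6 kHz filter, >70% series-resistance compensation, P/4 leak subtraction. IC50 from variable-slope log(inhibitor)–response fit.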

hKV11.1 (hERG) channel = hKV11.1 (hERG) channel (Homo sapiens, UniProt Q12809); assay: Whole-cell patch clamp, KV11.1 tail current in transfected HEK293FT cells; assay type: cell-based
Summary of the method: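 HEK293FT cells grown in DMEM with 10% FBS at 37 °C, 5% CO2. Co-transfected with human KV11.1 and KCNE1 plasmids, then plated on poly-D-lysine coverslips. Test compound applied at 10 nmol/L–1 μmol/L under whole-cell voltage clamp: 1 kHz filter, >70% series-resistance compensation, P/4 leak subtraction. Pulses of 2.5 s from −80 to 20 mV; tail current recorded at −60 mV. IC50 from variable-slope log(inhibitor)–response fit.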

[16] = hydrochloride 3 mg/kg i.v., conscious dogs

T1 sequence (P08684 whole entry): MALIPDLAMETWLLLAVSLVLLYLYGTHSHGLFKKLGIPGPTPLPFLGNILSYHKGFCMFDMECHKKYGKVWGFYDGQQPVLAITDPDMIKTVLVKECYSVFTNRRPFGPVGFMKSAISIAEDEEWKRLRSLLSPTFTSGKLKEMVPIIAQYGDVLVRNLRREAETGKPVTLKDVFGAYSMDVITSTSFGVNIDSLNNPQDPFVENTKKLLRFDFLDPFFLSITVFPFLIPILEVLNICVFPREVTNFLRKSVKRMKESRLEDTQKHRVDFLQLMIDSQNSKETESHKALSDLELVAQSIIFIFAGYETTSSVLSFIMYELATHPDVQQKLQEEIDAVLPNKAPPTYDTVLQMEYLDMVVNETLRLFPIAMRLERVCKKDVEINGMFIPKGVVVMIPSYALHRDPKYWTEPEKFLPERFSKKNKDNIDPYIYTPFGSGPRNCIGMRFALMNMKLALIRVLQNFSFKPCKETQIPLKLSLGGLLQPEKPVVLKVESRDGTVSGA
T3 sequence (P20815 whole entry): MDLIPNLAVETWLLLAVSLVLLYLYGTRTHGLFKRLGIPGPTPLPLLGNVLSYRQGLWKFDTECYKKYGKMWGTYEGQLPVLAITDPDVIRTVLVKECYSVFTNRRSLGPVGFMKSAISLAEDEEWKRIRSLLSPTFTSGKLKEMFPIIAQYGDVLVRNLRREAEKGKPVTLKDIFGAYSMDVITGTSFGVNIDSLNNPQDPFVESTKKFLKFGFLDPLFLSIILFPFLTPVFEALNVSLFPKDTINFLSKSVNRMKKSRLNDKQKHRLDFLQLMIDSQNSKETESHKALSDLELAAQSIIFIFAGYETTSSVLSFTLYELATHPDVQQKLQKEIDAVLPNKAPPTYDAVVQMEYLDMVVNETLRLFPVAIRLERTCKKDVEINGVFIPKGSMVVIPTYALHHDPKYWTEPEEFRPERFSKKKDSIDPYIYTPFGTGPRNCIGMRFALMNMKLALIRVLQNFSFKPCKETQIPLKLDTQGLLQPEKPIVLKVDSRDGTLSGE
Chain of human CaV1.2 α1C cardiac isoform (Q13936 17-2221): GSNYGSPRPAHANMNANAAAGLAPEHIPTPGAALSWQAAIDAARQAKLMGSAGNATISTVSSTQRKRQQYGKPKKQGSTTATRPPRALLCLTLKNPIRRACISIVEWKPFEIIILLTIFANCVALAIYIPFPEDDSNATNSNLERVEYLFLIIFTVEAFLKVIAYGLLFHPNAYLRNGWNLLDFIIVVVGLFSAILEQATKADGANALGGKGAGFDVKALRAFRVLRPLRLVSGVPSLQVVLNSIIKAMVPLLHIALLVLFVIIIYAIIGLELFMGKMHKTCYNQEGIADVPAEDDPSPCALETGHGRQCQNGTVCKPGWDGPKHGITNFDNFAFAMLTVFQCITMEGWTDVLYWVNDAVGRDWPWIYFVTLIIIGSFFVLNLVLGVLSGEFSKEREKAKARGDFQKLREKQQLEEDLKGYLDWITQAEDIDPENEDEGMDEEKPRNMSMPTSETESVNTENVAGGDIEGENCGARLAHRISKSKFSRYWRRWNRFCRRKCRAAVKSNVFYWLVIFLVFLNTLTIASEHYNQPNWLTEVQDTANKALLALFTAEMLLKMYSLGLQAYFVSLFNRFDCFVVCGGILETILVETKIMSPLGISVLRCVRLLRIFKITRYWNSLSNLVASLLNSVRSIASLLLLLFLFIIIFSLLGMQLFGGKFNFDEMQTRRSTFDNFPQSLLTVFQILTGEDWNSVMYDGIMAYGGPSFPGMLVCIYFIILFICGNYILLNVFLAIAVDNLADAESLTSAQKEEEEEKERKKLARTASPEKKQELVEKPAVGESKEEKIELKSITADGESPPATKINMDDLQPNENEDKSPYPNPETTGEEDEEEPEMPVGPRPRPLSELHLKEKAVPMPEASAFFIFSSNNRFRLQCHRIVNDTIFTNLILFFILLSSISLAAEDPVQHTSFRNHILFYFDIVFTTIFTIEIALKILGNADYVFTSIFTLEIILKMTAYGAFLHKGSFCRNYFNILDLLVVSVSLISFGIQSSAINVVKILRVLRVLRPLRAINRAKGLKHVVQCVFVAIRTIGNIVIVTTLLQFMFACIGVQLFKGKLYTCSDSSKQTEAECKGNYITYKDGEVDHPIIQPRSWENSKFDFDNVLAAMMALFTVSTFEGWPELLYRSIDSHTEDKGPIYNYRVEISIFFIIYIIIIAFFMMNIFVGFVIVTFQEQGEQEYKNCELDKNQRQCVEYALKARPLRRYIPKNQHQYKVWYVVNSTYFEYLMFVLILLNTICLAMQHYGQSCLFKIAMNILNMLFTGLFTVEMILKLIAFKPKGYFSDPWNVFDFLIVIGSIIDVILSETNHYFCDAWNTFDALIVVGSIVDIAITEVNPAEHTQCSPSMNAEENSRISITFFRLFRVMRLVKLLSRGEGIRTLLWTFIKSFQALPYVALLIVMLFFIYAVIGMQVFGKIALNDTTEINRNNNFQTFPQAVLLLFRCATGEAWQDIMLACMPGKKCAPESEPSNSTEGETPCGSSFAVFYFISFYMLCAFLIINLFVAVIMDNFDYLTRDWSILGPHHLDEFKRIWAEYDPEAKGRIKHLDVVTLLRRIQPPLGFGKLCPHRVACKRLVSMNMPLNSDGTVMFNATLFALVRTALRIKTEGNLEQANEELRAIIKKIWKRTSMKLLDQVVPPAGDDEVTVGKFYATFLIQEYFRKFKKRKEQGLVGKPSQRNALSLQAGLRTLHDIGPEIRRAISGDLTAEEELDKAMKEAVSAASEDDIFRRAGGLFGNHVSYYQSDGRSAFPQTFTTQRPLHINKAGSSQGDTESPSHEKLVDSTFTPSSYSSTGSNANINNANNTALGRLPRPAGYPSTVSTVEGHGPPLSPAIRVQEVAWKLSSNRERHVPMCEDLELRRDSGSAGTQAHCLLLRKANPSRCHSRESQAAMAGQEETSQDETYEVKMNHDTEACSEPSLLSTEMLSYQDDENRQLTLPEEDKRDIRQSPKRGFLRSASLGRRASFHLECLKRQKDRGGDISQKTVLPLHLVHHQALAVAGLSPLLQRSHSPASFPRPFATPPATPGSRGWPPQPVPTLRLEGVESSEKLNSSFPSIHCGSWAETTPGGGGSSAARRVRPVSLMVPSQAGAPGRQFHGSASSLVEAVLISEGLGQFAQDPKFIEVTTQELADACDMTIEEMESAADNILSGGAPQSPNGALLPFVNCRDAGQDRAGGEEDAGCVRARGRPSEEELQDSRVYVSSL
Chain of human CaV1.2 α1C cardiac isoform (Q08289 whole entry partner, canonical isoform): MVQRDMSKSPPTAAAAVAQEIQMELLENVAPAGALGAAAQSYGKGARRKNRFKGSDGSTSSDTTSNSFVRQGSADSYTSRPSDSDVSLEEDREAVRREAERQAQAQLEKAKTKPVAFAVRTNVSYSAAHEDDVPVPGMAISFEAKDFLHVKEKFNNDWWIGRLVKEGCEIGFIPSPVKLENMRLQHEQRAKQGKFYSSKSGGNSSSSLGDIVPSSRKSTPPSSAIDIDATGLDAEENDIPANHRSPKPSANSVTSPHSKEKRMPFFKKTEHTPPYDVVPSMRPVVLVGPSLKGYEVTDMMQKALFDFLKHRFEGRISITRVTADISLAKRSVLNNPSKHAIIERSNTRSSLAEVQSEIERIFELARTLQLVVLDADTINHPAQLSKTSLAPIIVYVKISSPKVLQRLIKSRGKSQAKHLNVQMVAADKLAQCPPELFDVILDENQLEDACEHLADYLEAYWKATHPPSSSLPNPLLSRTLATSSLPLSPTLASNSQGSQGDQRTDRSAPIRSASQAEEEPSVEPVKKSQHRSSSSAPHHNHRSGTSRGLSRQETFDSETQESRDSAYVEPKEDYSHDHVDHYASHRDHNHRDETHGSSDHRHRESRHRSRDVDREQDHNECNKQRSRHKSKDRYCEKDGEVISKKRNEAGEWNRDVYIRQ
Chain of human CaV1.2 α1C cardiac isoform (P54289 25-1103 partner): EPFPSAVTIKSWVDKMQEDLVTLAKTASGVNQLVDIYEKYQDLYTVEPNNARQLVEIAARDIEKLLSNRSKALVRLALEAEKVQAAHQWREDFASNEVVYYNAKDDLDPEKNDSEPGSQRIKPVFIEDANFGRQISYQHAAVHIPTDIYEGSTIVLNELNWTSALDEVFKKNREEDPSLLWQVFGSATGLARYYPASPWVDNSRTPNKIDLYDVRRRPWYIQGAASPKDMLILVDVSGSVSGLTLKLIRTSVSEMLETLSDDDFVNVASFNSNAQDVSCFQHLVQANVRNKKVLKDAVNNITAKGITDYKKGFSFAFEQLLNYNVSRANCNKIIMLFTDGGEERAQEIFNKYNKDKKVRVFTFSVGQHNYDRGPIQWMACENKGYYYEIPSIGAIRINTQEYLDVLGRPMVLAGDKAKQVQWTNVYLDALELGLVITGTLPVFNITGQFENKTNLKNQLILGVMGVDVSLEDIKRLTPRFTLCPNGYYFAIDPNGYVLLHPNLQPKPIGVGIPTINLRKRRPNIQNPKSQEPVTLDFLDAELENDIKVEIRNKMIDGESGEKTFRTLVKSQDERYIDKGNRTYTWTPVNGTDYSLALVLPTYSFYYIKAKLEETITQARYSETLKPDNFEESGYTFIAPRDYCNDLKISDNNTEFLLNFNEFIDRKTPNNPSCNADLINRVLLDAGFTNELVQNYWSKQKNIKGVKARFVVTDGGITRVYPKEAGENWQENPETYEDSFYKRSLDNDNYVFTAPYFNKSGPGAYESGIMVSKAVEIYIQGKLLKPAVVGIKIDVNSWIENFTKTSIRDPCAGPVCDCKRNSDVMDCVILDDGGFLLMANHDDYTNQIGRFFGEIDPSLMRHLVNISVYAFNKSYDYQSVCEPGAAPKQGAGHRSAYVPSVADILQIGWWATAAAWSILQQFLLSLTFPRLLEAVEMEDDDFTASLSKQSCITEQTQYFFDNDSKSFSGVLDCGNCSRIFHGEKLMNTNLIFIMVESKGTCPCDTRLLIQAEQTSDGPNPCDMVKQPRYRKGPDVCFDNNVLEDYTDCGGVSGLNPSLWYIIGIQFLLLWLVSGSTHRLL

## CCCCc1oc2ccc(NS(C)(=O)=O)cc2c1C(=O)c1ccc(OCCCN(CCCC)CCCC)cc1 [Dronedarone]
[1]
  Papp at 16 h: 3.46 ×10⁻⁶ cm/s
CYP3A4 [2]
  kinact/KI: 8.42e-05 M⁻¹ s⁻¹
CYP3A4 [2]; as printed in text
  kinact/KI: 83.3 M⁻¹ s⁻¹
CYP3A4 [2]; mean ± SEM
  KI: 5.3 ± 2.95 µM
[3]
  period after administration with increased STVQT: 0.5 to 12 h
  peak increment of STVQT: 3.06 ± 0.80 ms
[3]; throughout observation period
  STVQT relative to the critical border for early afterdepolarization: intermittently elevated STVQT
[4]
  solubility at 24 h: 3.22 ± 0.34 µg/mL (≈ 5.78 µM)
[5]
  IC50: 1.96 µM
hiPSC-CMs
  long-term variability (LTVRR), fold compared to poyendarone: 3 fold
  short-term variability (STVRR), fold compared to poyendarone: 4 fold
CYP2J2 [6]; human, recombinant enzyme
  half-life at 1 μmol/L: 3.95 min
CYP2J2 [6]; rCYP2J2
  Intrinsic clearance, CLint: 0.88 µL/min/pmol
CYP2J2 [7]; CYP2J2, rivaroxaban substrate
  kinact/KI: 7.85e-05 M⁻¹ s⁻¹
CYP2J2 [7]; CYP2J2, rivaroxaban substrate, mean ± SEM
  KI: 8.47 ± 3.96 µM
CYP2J2 [7]; human
  kinact: 0.000667 s⁻¹
CYP2J2 [7]; rivaroxaban as probe substrate
  MBI of CYP2J2-mediated rivaroxaban hydroxylation (in words): potently inactivated
[8]; hydrochloride 3 mg/kg i.v. over 30 s, conscious dogs, 21 h observation
  animals in which persistent AF was terminated: 2 out of 4
[8]; [16]
  time of AF termination after the start of administration (individual animals): 5.2 h and 10.6 h
CYP2J2 [9]
  kinact/KI: 8300 M⁻¹ s⁻¹
CYP3A5 [10]; CYP3A5, rivaroxaban substrate
  kinact/KI: 0.000121 M⁻¹ s⁻¹
CYP3A5 [10]; CYP3A5, rivaroxaban substrate, mean ± SEM
  KI: 4.44 ± 1.76 µM
CYP3A5 [10]; human, recombinant CYP3A5 (rCYP3A5), probe rivaroxaban
  kinact: 0.000538 s⁻¹
[11]
  half-life at 1 μmol/L: 10.4 min
  microsomal CLint at 1 μmol/L: 13.3 µL/min/mg
CYP2J2 [12]
  inhibition of CYP2J2-mediated AA metabolism to EETs (in words): inhibits CYP2J2-mediated AA metabolism in a concentration-dependent manner
H9c2 cells
  fold higher cytotoxicity than poyendarone: 22 fold
  fold more potent decrease of intracellular ATP than poyendarone: 13 fold
CYP3A4 [13]; human, recombinant CYP3A4 (rCYP3A4)
  half-life at 1 μmol/L: 8.05 min
CYP3A4 [13]; rCYP3A4
  Intrinsic clearance, CLint: 0.86 µL/min/pmol
CYP3A5 [14]; human, recombinant CYP3A5 (rCYP3A5)
  half-life at 1 μmol/L: 12.2 min
CYP3A5 [14]; rCYP3A5
  Intrinsic clearance, CLint: 0.57 µL/min/pmol
[15]
  atrial effective refractory period prolongation: +4 ms
  inter-atrial conduction time prolongation: +13 ms
Human NaV1.5 channel
  IC50: 3.41 µM
hKV11.1 (hERG) channel
  IC50: 0.16 µM

## CCCCc1oc2ccccc2c1C(=O)c1cc(I)c(OCCN(CC)CC)c(I)c1 [Amiodarone]
[3]
  peak increment of STVQT: 1.05 ± 0.41 ms
[8]; hydrochloride 3 mg/kg i.v., animal #1
  spontaneous AF recurrence, time after the termination of AF: 5.2 h
[8]; [16]
  time of AF termination after the start of administration (individual animals): 7.7 h and 5.9 h
[15]
  atrial effective refractory period prolongation: -3 ms
  inter-atrial conduction time prolongation: +1 ms
